Source: PubChem
PERK inh: human PERK inhibition, primary cell-based screen. AID 1416. inhibition, % at 5.6 µM. CHO PERK-DD fusion, SEAP luminescence translation reporter. 220,000 tested, 0.17% active. Q9NZJ5;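 active = inhibition above the mean inhibition of all tested compounds plus 3 SD, set separately per screening campaign, cut at about 2.9% in these data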;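 also: PERK kinase domain activated by AP20187 dimerizer at 100 nM; 0% = DMSO with dimerizer and 100% = rapamycin at 8.4 µM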
TNAP inh no acc: blocks human TNAP activity with no phosphate acceptor present. P05186. purified TNAP, CDP-star luminescence, 30 min. inhibition, % at 20 µM. 200,000 tested, 0.26% active;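 active = tissue-nonspecific alkaline phosphatase inhibition above about 50% at 20 µM in the single-dose screen, limit read from the data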;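 also: 0% = DMSO negative control and 100% = EDTA positive control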
p97 ATPase inh: blocks human p97 ATPase activity; AID 1481; recombinant p97 ATPase, Kinase-Glo ATP luminescence, 3 h; inhibition, % at 8 µM; P55072; 220,000 tested, 0.42% active; in the data active = inhibition above about 15%;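 also: 0% = DMSO vehicle and 100% = wells lacking enzyme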
Redox H2O2 prof: compounds producing H2O2 with reducing agent – biochemical, NIH compound library profiling, artefact control for MLSCN library redox annotation, primary screen. 200,000 tested, 0.03% active. activation, % at 10 µM. AID 878. DTT-dependent redox cycling H2O2, phenol red/HRP absorbance; 100% = 100 µM peroxide control, 0% = buffer;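 active = activation of at least 50% relative to the plate's high and low controls in the primary single-dose screen; inactive = activation below 50%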;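 also: compound incubated with DTT at 0.8 mM final as the reducing agent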
TNAP act hiacc: increases human TNAP activity under high phosphate acceptor concentration. AID 1136. activation factor at 20 µM. purified TNAP, CDP-star luminescence, 1 M DEA, 30 min; stronger effect = higher value; 0 = EDTA background, 1 = DMSO-only activity. P05186. 200,000 tested, under 10 active;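 active = activation factor at least 2 at 20 µM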
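Dosing: 20 µM single point. System: human TNAP. Amount: TNAP 1/800 final. Incubation: 30 min, room temperature. Read-out: TNAP activation factor scaled between EDTA and DMSO control wells. Signal: luminescence from CDP-star hydrolysis. Medium: 1 M DEA, pH 9.8, Mg2+, Zn2+. Control set: EDTA negative control, DMSO positive control.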
TNAP inh hi DEA: TNAP (human) inhibition, high acceptor; AID 1135; 200,000 tested, 0.03% active; inhibition, % at 20 µM; purified TNAP, CDP-star luminescence, 1 M DEA;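 active = over 50% inhibition of tissue-nonspecific alkaline phosphatase at 20 µM in the single-dose screen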;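 also: plate controls were DMSO wells for no effect and EDTA-quenched wells as full inhibition for full effect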
* marks the source's active call; other numbers are inactive results; / = no result given. A selection: hits, their analogues and other compounds. The true share with any hit is near 0.86%.

SMILES	PERK inh	TNAP inh no acc	p97 ATPase inh	Redox H2O2 prof	TNAP act hiacc	TNAP inh hi DEA
CSc1n[nH]c(NCc2cccs2)n1	1	56*	1	1	1	-5
O=c1[nH][nH]c(-c2ccccc2O)c1C(C[N+](=O)[O-])c1ccc(Cl)cc1Cl (stereo not given)	1	70*	2	0	0.5	50
CCn1c(SCC(=O)c2ccc(O)c(O)c2)nnc1-c1ccccc1OC	0	38	-2	1	1	4
Fc1ccc(-c2[nH]ncc2-c2nnnn2-c2ccccc2)c(F)c1	1	84*	0	-4	0.9	6
CC(=O)N(/N=C1\Sc2ccccc2C1=O)c1ccc(C)cc1C	1	3	2	1	0.7	31
Oc1ccc(N=Nc2ccc(Br)cc2)c(O)c1	1	/	8	/	/	/
CCN(CCn1cccn1)Cc1c(C(=O)N2CCCCCCC2)nc2ccc(Cl)cn12	-1	-3	3	-1	1	-4
O=C(O)CC1SC(=Nc2ccc(O)cc2)NC1=O (stereo not given)	0	54*	6	-1	1.1	-6
O=C(C1CC1)N1CCc2cc(Br)cc(S(=O)(=O)NCC3COc4ccccc4O3)c21 (stereo not given)	-1	-12	3	-1	1.1	-8
CCN(CC)CCOC(=O)c1ccc(NC(=O)c2cn(-c3ccccc3)nc2-c2cccs2)cc1	0	-14	0	0	1.1	-8
O=C(CCCN1C(=O)/C(=C\c2cccs2)SC1=S)Nc1cccc(C(=O)O)c1	1	12	-3	0	1	4
COc1ccc(C(=O)NCC(=O)OCC(=O)Nc2ccc(C)c(S(=O)(=O)N(C)C)c2)cc1OC	1	/	0	/	/	/
COc1ccc(OCCSc2nnc(C(C)NC(=O)c3ccccc3F)n2C)cc1 (stereo not given)	0	-13	-2	0	1	-1
CCCCc1nn2c(N)c(/C=C3\C=Nc4ccccc43)c(=O)nc2s1	0	66*	5	0	0.9	10
Cn1c(NC(=O)c2cc(Br)ccc2Cl)cc(=O)n(C)c1=O	-1	-11	7	-1	1	-3
COc1ccccc1NC(=O)COn1nnc2ccc(S(=O)(=O)N3CCOCC3)cc21	0	-4	0	-1	1	-1
O=S(=O)(Nc1ccc(N=Nc2ccc(O)c3ccccc23)cc1)c1ccccc1	0	53*	4	1	0.5	49
Cc1cc(C)c(S(=O)(=O)Nc2ccc(O)c(Sc3ncn[nH]3)c2)c(C)c1	0	72*	-6	-1	1	1
CCOc1ccc(Br)cc1S(=O)(=O)N1CC(C)OC(C)C1 (stereo not given)	-2	-10	-2	1	1	-4
O=C(NCC(O)CO)c1ccc2[nH]c3ccccc3c2c1 (stereo not given)	1	-7	9	1	1	-1
O=C1NC(=S)S/C1=C\c1ccc(SCc2ccco2)o1	1	8	53*	0	0.8	18
Cc1onc(-c2c(Cl)cccc2Cl)c1C(=O)O/N=C(\C#N)c1ccccc1	2	/	15*	/	/	/
COc1ccccc1C1NC=C([N+](=O)[O-])C=C1[N+](=O)[O-] (stereo not given)	-1	57*	-5	-1	0.9	6
Oc1cccc(Nc2nc(O)c(/C=C3\C=Nc4ccccc43)s2)c1	-1	/	32*	/	/	/
COc1ccc(OC)c(S(=O)(=O)Nc2cnc3ccccc3c2)c1	0	94*	4	2	0.2	82*
SMILES	PERK inh	TNAP inh no acc	p97 ATPase inh	Redox H2O2 prof	TNAP act hiacc	TNAP inh hi DEA
O=C(CSc1nnc(Cn2c(=O)sc3ccccc32)n1-c1ccccc1)Nc1nccs1	-2	-5	15*	-1	1	-5
Cc1cc(NN)nc(NS(=O)(=O)c2ccccc2)n1	0	50*	2	0	1.1	-6
COC(=O)C(N)Cc1ccc(O)cc1 (stereo not given)	0	-6	1	0	1	-2
CC(=O)Oc1c(/C=C(\C#N)C(N)=O)[nH]c2ccccc12	2.9*	29	3	0	0.6	39
Cc1ccccc1C(=O)NC(=S)Nc1ccccc1C(=O)O	2	0	3	0	1	-4
CCOC(CCc1c(C)nc(NC(C)=O)[nH]c1=O)OCC	3.1*	/	4	/	/	/
COc1cc2c(cc1C1NC(=S)NC(C)=C1C(=O)N(C)C)CCCC2 (stereo not given)	0	-3	-2	0	1	-4
CCc1ccc(NSc2ccccc2[N+](=O)[O-])cc1	3.2*	-4	2	2	1	0
COc1ccc(NC(=O)N(CCCN(C)C)Cc2cc3cc(OC)ccc3[nH]c2=O)cc1	0	-7	3	0	1	-4
Cc1onc(-c2c(Cl)cccc2Cl)c1C(=O)ONC(=O)c1cc(C(F)(F)F)cc(C(F)(F)F)c1	3.0*	/	9	/	/	/
CNC(=S)Nc1cc(OC)ccc1OC	2	-8	2	-1	1	1
Cc1[nH][nH]c(=O)c1C(c1ccc(-c2ccc(Cl)cc2Cl)o1)c1c(C)[nH][nH]c1=O	1	-22	20*	0	1	4
CC1(C(=O)CSc2n[nH]c(-c3ccccc3Cl)n2)CCC(=O)O1 (stereo not given)	1	54*	6	0	1	-4
CCOC(=O)c1c(C)[nH]c(C(=O)COC(=O)CCS(=O)(=O)c2ccc(C)cc2)c1C	0	-3	2	/	1	1
CCCNC(=O)CN1C(=O)NC(CCSC)C1=O (stereo not given)	1	/	7	/	/	/
Cc1c(-c2ccccc2)n[nH]c1C(=O)NN	0	82*	5	-1	1	0
Cc1cccc(NC2=C/C(=N/S(=O)(=O)c3cccs3)c3ccccc3C2=O)c1	0	18	1	6	0.8	24
Oc1ccc(N=Nc2nc(-c3ccccc3)c(-c3ccccc3)[nH]2)cc1	1	49	10	0	0.4	58*
O=C1CCC(=O)N1c1nc2nc(-c3ccccc3)cc(=O)n2[nH]1	1	-6	5	0	1	1
Cc1c(C(c2cccc([N+](=O)[O-])c2O)c2c(C)n(C)n(-c3ccccc3)c2=O)c(=O)n(-c2ccccc2)n1C	0	-2	-2	1	1	4
CC1=Nn2c(nnc2-c2cc(-c3ccccc3)n[nH]2)SC1	0	51*	4	2	1	-1
COc1ccc(NC(=O)C2C(c3ccccc3)C2(Cl)Cl)cc1 (stereo not given)	0	/	8	/	/	/
COC(=O)N/N=C/c1cn(Cc2ccccc2Cl)c2ccccc12	1	-10	3	1	1	-3
